# Data: ChEMBL document CHEMBL2202977, “Optimization and structure-activity relationships of a series of potent inhibitors of methicillin-resistant Staphylococcus aureus (MRSA) pyruvate kinase as novel antimicrobial agents” (Bioorg Med Chem, 2012)
# What was measured:
# [1] = biological target: Pyruvate kinase PKM (Homo sapiens) (UniProt P14618); assay: Inhibition of human pyruvate kinase M2 at 10 uM by LDH assay
# Outline: (§1)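 Selected compounds were tested against mammalian PK isoforms M1, M2, R and L at the highest concentration, 10 µM. Results are given as percent inhibition.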
# [2] = biological target: Pyruvate kinase PKLR (Homo sapiens) (UniProt P30613); assay: Inhibition of human pyruvate kinase R at 10 uM by LDH assay; outline: as §1
# [3] = biological target: Pyruvate kinase PKM (Homo sapiens) (UniProt P14618); assay: Inhibition of human pyruvate kinase M1 at 10 uM by LDH assay; outline: as §1
# [4] = biological target: T1, Pyruvate kinase (Staphylococcus aureus (strain MRSA252)) (UniProt Q6GG09); assay: Inhibition of methicillin-resistant Staphylococcus aureus 252 pyruvate kinase at 10 uM by LDH assay; conditions: Staphylococcus aureus subsp. aureus MRSA252
# T1 sequence (whole entry): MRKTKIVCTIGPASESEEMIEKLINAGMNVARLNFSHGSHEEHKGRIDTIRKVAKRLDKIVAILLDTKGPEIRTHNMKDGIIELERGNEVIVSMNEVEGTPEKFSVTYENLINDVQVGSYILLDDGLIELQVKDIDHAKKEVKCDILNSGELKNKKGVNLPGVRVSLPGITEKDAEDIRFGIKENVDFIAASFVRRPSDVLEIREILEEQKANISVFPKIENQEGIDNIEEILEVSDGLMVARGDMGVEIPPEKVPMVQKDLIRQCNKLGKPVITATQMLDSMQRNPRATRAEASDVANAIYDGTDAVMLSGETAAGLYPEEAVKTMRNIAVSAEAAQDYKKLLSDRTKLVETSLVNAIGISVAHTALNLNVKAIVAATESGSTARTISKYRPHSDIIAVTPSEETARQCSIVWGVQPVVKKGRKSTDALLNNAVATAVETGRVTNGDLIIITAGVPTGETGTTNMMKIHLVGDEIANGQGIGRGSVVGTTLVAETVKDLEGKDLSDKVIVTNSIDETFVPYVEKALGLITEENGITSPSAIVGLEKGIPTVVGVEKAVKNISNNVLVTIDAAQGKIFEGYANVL
# Outline: (§2)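 MRSA pyruvate kinase activity was measured by a previously described procedure. IC50 was calculated from triplicate 15-point titrations, or averaged over n such determinations. Where no IC50 was obtained, the value is % inhibition at the highest concentration tested.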
# Staphylococcus aureus [5] = assay: Antimicrobial activity against Staphylococcus aureus ATCC 29213 after 24 hrs broth microdilution method; type: functional
# Outline: (§3)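 MIC taken as the minimum concentration giving >98% growth inhibition of the named S. aureus strain (RN4220, ATCC 25923 or ATCC 29213). Values are single determinations or averages of n determinations. Vancomycin was run as control.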
# Pyruvate kinase = biological target: T2, Pyruvate kinase (Staphylococcus aureus (strain MRSA252), UniProt Q6GG09); assay: Inhibition of methicillin-resistant Staphylococcus aureus 252 pyruvate kinase by LDH assay; design: species or system Staphylococcus aureus subsp. aureus MRSA252; outline: as §2
# T2 sequence (Q6GG09 whole entry): T1 sequence (whole entry)
# [6] = biological target: Pyruvate kinase PKLR (Homo sapiens) (UniProt P30613); assay: Inhibition of human pyruvate kinase L at 10 uM by LDH assay; outline: as §1
# [7] = biological target: T1, Pyruvate kinase (Staphylococcus aureus (strain MRSA252)); assay: Inhibition of methicillin-resistant Staphylococcus aureus 252 pyruvate kinase at 1 uM by LDH assay; conditions: Staphylococcus aureus subsp. aureus MRSA252; outline: as §2
# Staphylococcus aureus [8] = assay: Antimicrobial activity against Staphylococcus aureus ATCC 25923 after 24 hrs broth microdilution method; type: functional; outline: as §3
# THP-1 [9] = assay: Cytotoxicity against human THP1 cells assessed as cell death at 6.25 uM after 24 hrs by MTS assay; type: cell-based; conditions: thp-1, 24 h
# Outline: (§4)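 THP-1 cells were exposed to test agent at 25 µM and 6.25 µM. Read-out was percentage of dead cells.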
# THP-1 [10] = assay: Cytotoxicity against human THP1 cells assessed as cell death at 25 uM after 24 hrs by MTS assay; type: cell-based; conditions: thp-1, 24 h; outline: as §4
# Staphylococcus aureus [11] = assay: Antimicrobial activity against Staphylococcus aureus RN4220 after 24 hrs broth microdilution method; type: functional; outline: as §3
# [12] = biological target: T1, Pyruvate kinase (Staphylococcus aureus (strain MRSA252)); assay: Inhibition of methicillin-resistant Staphylococcus aureus 252 pyruvate kinase at 0.5 uM by LDH assay; conditions: Staphylococcus aureus subsp. aureus MRSA252; outline: as §2
# Chain of Pyruvate kinase PKLR (Homo sapiens) (P30613 whole entry, looked up): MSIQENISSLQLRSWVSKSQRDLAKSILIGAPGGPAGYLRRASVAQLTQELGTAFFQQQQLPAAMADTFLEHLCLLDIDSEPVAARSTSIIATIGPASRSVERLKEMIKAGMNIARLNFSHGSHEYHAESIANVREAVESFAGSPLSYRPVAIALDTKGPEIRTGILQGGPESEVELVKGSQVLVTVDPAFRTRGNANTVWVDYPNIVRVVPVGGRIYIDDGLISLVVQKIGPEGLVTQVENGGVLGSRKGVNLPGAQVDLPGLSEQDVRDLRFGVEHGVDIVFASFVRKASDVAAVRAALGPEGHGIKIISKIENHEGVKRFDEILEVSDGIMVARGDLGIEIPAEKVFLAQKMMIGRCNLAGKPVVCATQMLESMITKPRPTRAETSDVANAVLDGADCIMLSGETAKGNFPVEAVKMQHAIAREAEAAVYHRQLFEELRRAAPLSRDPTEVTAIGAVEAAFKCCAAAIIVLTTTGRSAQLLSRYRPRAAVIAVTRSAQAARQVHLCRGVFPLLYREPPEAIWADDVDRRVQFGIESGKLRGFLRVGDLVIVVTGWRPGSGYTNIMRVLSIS
# Chain of Pyruvate kinase PKM (Homo sapiens) (P14618 2-531 limits assumed): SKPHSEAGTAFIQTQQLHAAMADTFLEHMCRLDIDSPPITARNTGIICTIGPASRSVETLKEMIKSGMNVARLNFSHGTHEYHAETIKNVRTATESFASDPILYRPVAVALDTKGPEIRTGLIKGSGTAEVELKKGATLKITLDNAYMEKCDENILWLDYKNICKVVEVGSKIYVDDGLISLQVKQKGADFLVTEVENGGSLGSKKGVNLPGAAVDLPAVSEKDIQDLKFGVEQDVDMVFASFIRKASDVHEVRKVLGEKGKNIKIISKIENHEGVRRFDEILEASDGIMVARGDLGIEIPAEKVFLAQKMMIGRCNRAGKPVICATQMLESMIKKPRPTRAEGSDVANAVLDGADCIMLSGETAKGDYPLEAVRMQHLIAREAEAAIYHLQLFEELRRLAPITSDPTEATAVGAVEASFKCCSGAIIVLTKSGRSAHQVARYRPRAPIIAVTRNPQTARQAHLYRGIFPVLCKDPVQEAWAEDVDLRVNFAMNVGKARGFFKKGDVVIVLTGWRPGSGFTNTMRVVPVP
smiles,measurement,setting,value
CC(=NNC(=O)c1cc(Br)ccc1O)c1cc2ccccc2n1C (mixture of isomers),inhibition,[1],0.4%
same,inhibition,[2],2.6%
same,inhibition,[3],-3.7%
same,inhibition,[4],96.3%
same,MIC>98,Staphylococcus aureus [5],7.7 µg/mL
same,IC50,Pyruvate kinase,381 nM
CCC(=NNC(=O)c1cc2ccccc2cc1O)c1cc2cc(Br)ccc2n1C (mixture of isomers),inhibition,[6],-5.6%
same,inhibition,[1],-0.8%
same,inhibition,[2],-0.6%
same,inhibition,[3],0%
same,inhibition,[4],97.7%
same,MIC>98,Staphylococcus aureus [5],1 µg/mL
same,IC50,Pyruvate kinase,79 nM
COc1ccc(Br)cc1C(=O)N(C)/N=C(\C)c1cc2ccccc2[nH]1,inhibition,[7],33%
same,MIC>98,Staphylococcus aureus [8],>80 µg/mL
O=C(NN=C(c1ccccc1)c1cc2ccccc2[nH]1)c1cc(Br)ccc1O,inhibition,[6],5.6%
same,inhibition,[1],4.8%
same,inhibition,[2],13.4%
same,inhibition,[3],11.2%
same,inhibition,[4],97.6%
same,Activity,THP-1 [9],43%
same,Activity,THP-1 [10],83%
same,MIC>98,Staphylococcus aureus [11],1.4 µg/mL
same,IC50,Pyruvate kinase,445 nM
C/C(=N\NC(=O)c1cc(Br)ccc1O)c1cc2ccc(Br)cc2[nH]1,MIC>98,Staphylococcus aureus [8],>64 µg/mL
same,IC50,Pyruvate kinase,24 nM
CC(=NNC(=O)c1cc(Br)ccc1O)c1cc2cc(O)ccc2n1C (mixture of isomers),inhibition,[7],54%
same,MIC>98,Staphylococcus aureus [8],>64 µg/mL
Cn1c(C(=NNC(=O)c2cc(Br)ccc2O)c2ccccc2)cc2ccccc21 (mixture of isomers),Activity,THP-1 [9],19%
same,Activity,THP-1 [10],78%
same,MIC>98,Staphylococcus aureus [11],1.4 µg/mL
same,IC50,Pyruvate kinase,6040 nM
CC(=NNC(=O)c1ccc(Br)cc1O)c1cc2ccccc2n1C (mixture of isomers),inhibition,[12],61%
same,MIC>98,Staphylococcus aureus [11],4.8 µg/mL
CC/C(=N\NC(=O)c1cc2ccccc2cc1O)c1cc2c(F)c(F)c(F)cc2[nH]1,MIC>98,Staphylococcus aureus [5],>64 µg/mL
same,IC50,Pyruvate kinase,31 nM
CC(=NNC(=O)c1cc(Br)ccc1O)c1nc2ccccc2o1 (mixture of isomers),inhibition,[12],26%
same,MIC>98,Staphylococcus aureus [5],>150 µg/mL
COc1c(Br)cc(Br)cc1C(=O)N/N=C(\C)c1cc2ccccc2[nH]1,inhibition,[7],57%
same,MIC>98,Staphylococcus aureus [8],>93 µg/mL
C/C(=N\NC(=O)c1cc(Br)ccc1O)c1cc2cc(-c3ccccc3)ccc2[nH]1,inhibition,[7],0%
same,MIC>98,Staphylococcus aureus [11],>90 µg/mL
C/C(=N\NC(=O)c1cc2ccccc2cc1O)c1cc2ccccc2[nH]1,MIC>98,Staphylococcus aureus [5],>64 µg/mL
same,IC50,Pyruvate kinase,42 nM
CC(=NNC(=O)c1cc2ccccc2cc1O)c1cc2cc(Br)ccc2n1C (mixture of isomers),MIC>98,Staphylococcus aureus [5],>64 µg/mL
same,IC50,Pyruvate kinase,115 nM
COc1ccc(Br)cc1C(=O)N/N=C/c1cc2ccccc2[nH]1,MIC>98,Staphylococcus aureus [5],>64 µg/mL
same,IC50,Pyruvate kinase,451 nM
C/C(=N\NC(=O)c1cc2ccccc2cc1O)c1cc2c(F)c(F)c(F)cc2n1C,MIC>98,Staphylococcus aureus [5],>64 µg/mL
same,IC50,Pyruvate kinase,59 nM
C/C(=N\NC(=O)c1cc(Br)ccc1O)c1cc2cccc(F)c2[nH]1,inhibition,[12],39%
same,MIC>98,Staphylococcus aureus [11],>156 µg/mL
C/C(=N\NC(=O)c1cc(Br)ccc1O)c1cc2c(F)c(F)c(F)cc2[nH]1,MIC>98,Staphylococcus aureus [5],>85 µg/mL
same,IC50,Pyruvate kinase,15 nM
C/C(=N\NC(=O)c1cc2ccccc2cc1O)c1cc2cc(Br)ccc2[nH]1,MIC>98,Staphylococcus aureus [5],>64 µg/mL
same,IC50,Pyruvate kinase,26 nM
C/C(=N\NC(=O)c1cc(Br)ccc1O)c1cc2cc(O)ccc2[nH]1,MIC>98,Staphylococcus aureus [8],>64 µg/mL
same,IC50,Pyruvate kinase,214 nM
Cn1c(/C(=N\NC(=O)c2cc(Br)ccc2O)C(C)(C)C)cc2ccccc21,inhibition,[4],0%
same,Activity,THP-1 [9],25%
same,Activity,THP-1 [10],73%
same,MIC>98,Staphylococcus aureus [11],10.7 µg/mL
CC(C)(C)/C(=N/NC(=O)c1cc(Br)ccc1O)c1cc2ccccc2[nH]1,inhibition,[4],0%
same,Activity,THP-1 [9],42%
same,Activity,THP-1 [10],50%
same,MIC>98,Staphylococcus aureus [11],83 µg/mL
C/C(=N\NC(=O)c1cc(Cl)ccc1O)c1cc2ccccc2[nH]1,inhibition,[7],36%
same,MIC>98,Staphylococcus aureus [11],>64 µg/mL
CC(=NNC(=O)c1cc(Br)ccc1O)c1cc2c(F)c(F)c(F)cc2n1C (mixture of isomers),MIC>98,Staphylococcus aureus [5],2 µg/mL
same,IC50,Pyruvate kinase,55 nM
CCOc1ccc(Br)cc1C(=O)N/N=C(\C)c1cc2ccccc2[nH]1,MIC>98,Staphylococcus aureus [5],>64 µg/mL
same,IC50,Pyruvate kinase,63 nM
CC/C(=N\NC(=O)c1cc2ccccc2cc1O)c1cc2c(F)c(F)c(F)cc2n1C,MIC>98,Staphylococcus aureus [5],32 µg/mL
same,IC50,Pyruvate kinase,52 nM
CC/C(=N\NC(=O)c1cc2ccccc2cc1O)c1cc2cc(Br)ccc2[nH]1,inhibition,[6],-0.2%
same,inhibition,[1],3%
same,inhibition,[2],-3.4%
same,inhibition,[3],5.6%
same,inhibition,[4],99.6%
same,MIC>98,Staphylococcus aureus [5],16 µg/mL
same,IC50,Pyruvate kinase,18 nM
